Activity calls are given as the source filed them. No cut-off for these calls is given here.

What is called IC50 is the midpoint of a concentration-inhibition curve. Low readings indicate greater potency, high ones weaker potency.

Experiment [1] concerns HeLa. Kind of experiment: Cytotoxicity against human HeLa cells after 72 hrs SRB assay. The experiment is classed as functional, cell-based. The method, boiled down:
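HeLa cells (5 × 10⁴ cells/mL suspension) seeded with compound from DMSO dilution series, 10 concentrations 100 μM to 5 nM, five replicates each; 72 h at 37 °C, 5% CO₂. TCA fixation, sulforhodamine B staining, bound dye released in 10 mM Tris pH 10.5, A510. Plate positive and DMSO controls calibrate % death; IC50 from four-parameter logistic fit; SD from ≥3 experiments, or mean of two.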
(The SRB assay estimates cell density from bound dye.)

Experiment [2] concerns U-937. Kind of experiment: Cytotoxicity against human U937 cells after 72 hrs MTS assay. The conditions noted are these: U-937, 72 h. In kind it is functional, cell-based. The method, boiled down:
(§1)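 Cells in RPMI-1640/10% FBS seeded at 1 × 10⁵ (U-937, HL-60) or 1.5 × 10⁵ (HL-60/VCR) cells/mL with compound from DMSO series, 10 concentrations 100 μM to 5 nM, five replicates; 72 h at 37 °C. MTS/PMS added until vehicle OD ≈1.5, A490. Internal positive and DMSO controls; IC50 by four-parameter logistic fit; SD from ≥3 experiments, or mean of two.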

Experiment [3] deals with HL-60. Briefly: Selectivity ratio of IC50 for vincristine-resistant human HL60 cells to IC50 for human HL60 cells. In kind it is functional. The method, boiled down: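 Ratio of MTS-assay IC50 (72 h) in P-gp-overexpressing, vincristine/colchicine-resistant HL-60/VCR over IC50 in parental HL-60.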
Experiment [4] has as its system HL-60. Briefly: Cytotoxicity against human HL60 cells after 72 hrs MTS assay. In kind it is functional, cell-based. The following applies: HL-60, 72 h. The method, boiled down:
as §1
A general note: Tetrazolium dyes change colour on reduction, which living cells bring about.

The subject of experiment [5] is HL-60. Briefly: Cytotoxicity against vincristine-resistant human HL60 cells after 72 hrs MTS assay. In kind it is functional, cell-based. The following applies: HL-60, 72 h. The method, boiled down:
as §1

Experiment [6] concerns HeLa. Kind of experiment: Cell cycle arrest in human HeLa cells by accumulation of cells at G2 phase at 100 nM after 9 hrs by propidium iodide staining based flow cytometry. In kind it is functional. The method, boiled down:
(§2)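 HeLa synchronized in G1/S by double thymidine block, released by washing and plated in fresh medium with test agent (25 μM or 100 nM) or DMSO vehicle for 9 h at 37 °C. Cells fixed in 3% formaldehyde-PBS, permeabilized in cold MeOH, stained with mouse anti-phospho(Ser10) histone H3 then Alexa-Fluor 488 secondary, RNase A-treated, propidium iodide DNA stain. Dual-laser flow cytometry; PI marks G2/M, phospho-H3 marks M-phase.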
(A flow cytometer gives signals particle by particle.)

The test system of experiment [7] is HeLa. Kind of experiment: Cell cycle arrest in human HeLa cells by accumulation of cells at M phase at 100 nM after 9 hrs by propidium iodide staining based flow cytometry. The experiment is classed as functional. The method, boiled down:
as §2

Experiment [8] concerns HeLa. Briefly: Induction of mitotic arrest in human HeLa cells assessed as disruption of microtubule assembly at 25 uM after 6 hrs fluorescence confocal microscopy. In kind it is functional, cell-based. The method, boiled down:
(§3)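 HeLa on nitric acid-washed coverslips, treated at 70% confluency for 6 h with compound (25 μM) or DMSO (0.2% final). Glutaraldehyde fixation in BRB-80, Triton X-100 permeabilization, NaBH₄ reduction, goat-serum block, FITC anti-α-tubulin plus Alexa-Fluor 488 secondary, propidium iodide with RNase A; laser scanning confocal imaging, 63× oil objective.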

The species entered for a further experiment is Bos taurus. Briefly: Inhibition of bovine brain tubulin polymerization at 10 uM by turbidimetry.
The nature of experiment [9]: Inhibition of tubulin polymerization at 100 uM by turbidimetry.
Experiment [10] deals with U-937. Kind of experiment: Cell cycle arrest in human U937 cells by accumulation of cells at G2/M phase at 25 uM after 9 hrs by propidium iodide staining based flow cytometry. The experiment is classed as functional.
The test system of experiment [11] is HeLa. Briefly: Cell cycle arrest in human HeLa cells by accumulation of cells at G2/M phase at 25 uM after 9 hrs by propidium iodide staining based flow cytometry. In kind it is functional. The following applies: in the assay text read “M phase” for “G2/M phase”. The method, boiled down:
as §2

Experiment [12] has as its system HeLa. Briefly: Induction of mitotic arrest in human HeLa cells assessed as mitotic index by indirect immunofluorescence staining (Rvb=2.2%). The experiment is classed as functional.
Experiment [13] concerns HeLa. Kind of experiment: Induction of mitotic arrest in human HeLa cells assessed as chromosomal condensation at 25 uM after 6 hrs fluorescence confocal microscopy. In kind it is functional, cell-based. The method, boiled down: as §3
Experiment [14] deals with HeLa. Briefly: Induction of mitotic arrest in human HeLa cells assessed as increase in number of cells with mitotic DNA by indirect immunofluorescence staining. In kind it is functional, cell-based.
Experiment [15] relates to HeLa. Kind of experiment: Cell cycle arrest in human HeLa cells by accumulation of cells at G2/M phase at 25 uM after 9 hrs by M-phase fluorescence staining based flow cytometry. In kind it is functional. The method, boiled down:
as §2

Regarding `C=CCOc1cccc(/C=C/C(=O)Nc2cc(OC)c(OC)c(OC)c2)c1`, the IC50 in the experiment with HeLa [1] came out at 5.4 µM; in the experiment on U-937 [2], 13.3 µM.
Molecule `COc1cccc(CCC(=O)Nc2cc(OC)c(OC)c(OC)c2)c1` returned an IC50 in the experiment on HeLa [1] above 50 µM.
Take `COc1cccc(/C=C/C(=O)Nc2c(C)cccc2C)c1`: the IC50 in the experiment on HeLa [1] and in the experiment with U-937 [2] was above 50 µM in each case.
In the experiment on U-937 [2], `COc1ccc(NC(=O)/C=C/c2cccc(OC)c2)cc1` showed an IC50 of 18.1 µM.
Same read-out and setting: to `COc1cccc(/C=C/C(=O)Nc2cc(OC)cc(OC)c2)c1` belongs above 50 µM.
As for `COc1cc(NC(=O)/C=C/c2cccc(OC(F)(F)F)c2)cc(OC)c1OC`, in the experiment on HL-60 [3], the “Ratio IC50” value is on record as 0.99. Moreover, the IC50 with HeLa [1] came out at 4.4 µM; in the experiment with HL-60 [4] it was 13.2 µM; with U-937 [2], 13.2 µM; in the experiment with HL-60 [5], 13.1 µM.
Regarding `COC(=O)/C=C/c1cccc(OC)c1`, the IC50 in the experiment on HeLa [1] and in the experiment with U-937 [2] was above 50 µM in each case.
With `C#CCOc1cccc(/C=C/C(=O)Nc2cc(OC)c(OC)c(OC)c2)c1`, the values for the IC50 with HeLa [1] and with U-937 [2] were 2 µM and 6 µM, respectively.
For `COc1cccc(CCC(=O)Nc2ccccc2OC)c1`, in that order: above 50 µM and above 50 µM.
Take `COc1cccc(/C=C/C(=O)NCc2cc(OC)c(OC)c(OC)c2)c1`: the IC50 with HeLa [1] and in the experiment on U-937 [2] was above 50 µM throughout.
For `COc1cccc(/C=C/C(=O)Nc2cccc(OC)c2)c1`, the IC50 with HeLa [1] and in the experiment on U-937 [2] was above 50 µM throughout.
Consider `COc1cc2c(c(OC)c1OC)-c1ccc(OC)c(=O)cc1[C@@H](NC(C)=O)CC2` [COLCHICINE], for which the Activity was 37% with HeLa [6] and 59% in the experiment with HeLa [7]. In the experiment with HL-60 [3], the “Ratio IC50” value is above 1000. The IC50 in the experiment with HL-60 [4] is 0.053 µM; in the experiment with HL-60 [5], above 100 µM.
For `COc1cc(NC(=O)/C=C/c2cccc(O)c2)cc(OC)c1OC`, the figures for the IC50 in the experiment with HeLa [1] and with U-937 [2] were 18.7 µM and 56.7 µM, respectively.
For `COc1cccc(/C=C/C(=O)Nc2ccc3c(c2)OCCO3)c1`, in that order: 20.1 µM and 15.9 µM.
In the experiment on U-937 [2], `COc1cccc(/C=C/C(=O)Nc2cc(C)cc(C)c2)c1` yielded an IC50 above 50 µM.
`COc1cc(/C=C/C(=O)Nc2ccccc2)cc(OC)c1OC`: the IC50 with HeLa [1] and in the experiment with U-937 [2] was above 50 µM in each case.
As for `COc1cc(NC(=O)/C=C/c2ccc(O)cc2)cc(OC)c1`, the concentration for half-maximal inhibition (IC50) in the experiment with HeLa [1] and in the experiment with U-937 [2] was above 50 µM in each case.
Turning to `COc1cc2c(cc1O)CC[C@@H]1[C@@H]2CC[C@]2(C)[C@@H](O)CC[C@@H]12` [2-METHOXYESTRADIOL], the “Ratio IC50” value with HL-60 [3] is 0.26. Moreover, the IC50 with HL-60 [4] came out at 3.4 µM; with HL-60 [5], 0.9 µM.
In the case of `COc1cc(NC(=O)/C=C/c2ccccc2)cc(OC)c1OC`, the results for the IC50 in the experiment with HeLa [1] and with U-937 [2] were above 50 µM and 45 µM, respectively.
In the case of `COc1ccccc1NC(=O)/C=C/c1cc(OC)c(OC)c(OC)c1`, the IC50 with HeLa [1] and in the experiment on U-937 [2] was above 50 µM in each case.
As to `COc1cccc(/C=C/C(=O)Nc2ccccc2)c1`, the half-maximal inhibitory concentration (IC50) with HeLa [1] and in the experiment with U-937 [2] was above 50 µM in each case.
`COc1cc(/C=C/C(=O)Nc2cc(OC)c(OC)c(OC)c2)cc(OC)c1OC`: the half-inhibitory concentration (IC50) was above 50 µM with HeLa [1] and 15.3 µM in the experiment with U-937 [2].
For `COc1ccccc1NC(=O)/C=C/c1cccc(OC(F)(F)F)c1`, in that order: 9.8 µM and 40.4 µM.
The like results for `COc1cc(NC(=O)/C=C/c2ccc(O)cc2)cc(OC)c1OC` were, in that order, above 50 µM and 32 µM.
Regarding `COc1cc(NC(=O)/C=C/c2cc(OC)c(OC)c(OC)c2)cc(OC)c1`, the IC50 with HeLa [1] came out at 38.9 µM; in the experiment on U-937 [2] it was 9.7 µM.
For `COc1ccc(NC(=O)/C=C/c2cc(OC)c(OC)c(OC)c2)cc1`, in that order: above 50 µM and 22.4 µM.
Consider `COc1cc(NC(C)=O)cc(OC)c1OC`, for which the IC50 in the experiment with HeLa [1] and in the experiment on U-937 [2] was above 50 µM throughout.
Regarding `COc1cccc(/C=C/C(=O)Nc2ccccc2OC)c1`, the IC50 in the experiment on U-937 [2] is above 50 µM.
On to `COc1cc(NC(=O)/C=C/c2cccc(OCc3ccccc3)c2)cc(OC)c1OC`, for which the “Ratio IC50” value in the experiment with HL-60 [3] is given as 0.98. The IC50 in the experiment on HeLa [1] was found to be 2.1 µM; in the experiment with HL-60 [4] it was 5.6 µM; in the experiment on U-937 [2], 1.8 µM; in the experiment with HL-60 [5], 5.5 µM. For the same molecule, in the experiment on HeLa [8], the outcome was Active.
As for `COc1cccc(NC(=O)/C=C/c2cc(OC)c(OC)c(OC)c2)c1`, in the experiment with U-937 [2], the 50% inhibitory concentration (IC50) was above 50 µM.
Consider `COc1ccccc1/C=C/C(=O)Nc1cc(OC)c(OC)c(OC)c1`, for which the IC50 in the experiment on HeLa [1] was found to be 6.1 µM; in the experiment on U-937 [2], 5.1 µM.
Regarding `CC(=O)O[C@H]1C(=O)[C@@]2(C)[C@H]([C@H](OC(=O)c3ccccc3)[C@]3(O)C[C@H](OC(=O)[C@H](O)[C@@H](NC(=O)c4ccccc4)c4ccccc4)C(C)=C1C3(C)C)[C@]1(OC(C)=O)CO[C@@H]1C[C@@H]2O`, the inhibition entry in the experiment filed under Bos taurus is “inactive”. Further, the inhibition entry in [9] was “Active”.
As to `COc1cccc(/C=C/C(=O)Nc2cc(OC)c(OC)c(OC)c2)c1`, the result in the experiment on U-937 [10], with HeLa [13], in the experiment with HeLa [14], in the experiment on HeLa [15] and in the experiment with HeLa [8] was Active. The Activity in the experiment with HeLa [11] is 49%; in the experiment on HeLa [12] it was 18.2%. The “Ratio IC50” value in the experiment on HL-60 [3] is 3.74. Also, the IC50 in the experiment with HeLa [1] is 11.3 µM; in the experiment with HL-60 [4], 3.1 µM; with U-937 [2], 3 µM; in the experiment on HL-60 [5] it was 11.6 µM. Besides, the inhibition result in experiment [9] is “Active”.
As for `COc1ccccc1/C=C/C(=O)Nc1ccccc1OC`, the IC50 with HeLa [1] is 36.1 µM; with U-937 [2], above 50 µM.

(Values after ChEMBL document CHEMBL1157767, “Phenylcinnamides as novel antimitotic agents” (J Med Chem, 2010).)
